Data as given in ChEMBL document CHEMBL1147917, “Synthesis and crystallographic analysis of benzophenone derivatives--the potential anti-inflammatory agents” (Bioorg Med Chem, 2007).
The source made the active and inactive calls. The calls are words filed in the database; no cut-off is given here.

Key:
[1] = Toxicity in ip dosed Albino mouse; type: organism-based; conditions: in vivo, read-out: ALD50
Outline: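 Albino mice, 25–30 g, groups of 10, given test compounds intraperitoneally at different dose levels. Mortality per group recorded 24 h after dosing. Approximate 50% lethal dose (ALD50) calculated from mortality data by the Smith method.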

[2] = system: Rattus norvegicus; assay: Toxicity in rat assessed as incidence of hyperaemia at 100 mg/kg, po; type: organism-based; parameters: dose 100 mg/kg, route oral; conditions: in vivo
Outline: (§1)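 Groups of 10 rats (200–230 g), fasted 24 h, dosed orally; controls untreated. Sacrificed 5 h after dosing. Stomach and small intestine examined under microscope for hyperaemia, epithelial shedding, petechiae, frank haemorrhage, erosion or discrete ulceration with or without perforation. Result expressed as percentage of animals affected.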

[3] = system: Rattus norvegicus; assay: Toxicity in rat assessed as incidence of ulcer at 100 mg/kg, po; type: organism-based; parameters: dose 100 mg/kg, route oral; conditions: in vivo; outline: as §1
[4] = system: Rattus norvegicus; assay: Toxicity in rat assessed as incidence of hyperaemia at 200 mg/kg, po; type: organism-based; parameters: dose 200 mg/kg, route oral; conditions: in vivo; outline: as §1
[5] = system: Rattus norvegicus; assay: Toxicity in rat assessed as incidence of ulcer at 200 mg/kg, po; type: organism-based; parameters: dose 200 mg/kg, route oral; conditions: in vivo; outline: as §1
[6] = system: Rattus norvegicus; assay: Antiinflammatory activity against carrageenan-induced paw edema in Albino rat assessed as oedema inhibition relative to control at 20 mg/kg, po; type: functional
Outline: (§2)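 Rats given test compound orally; 30 min later, 0.2 mL of 1% carrageenan in 0.9% NaCl injected subcutaneously into plantar aponeurosis of the hind paw. Paw volume measured by water plethysmometer before and at 3 h. Mean paw-volume increase compared with a carrageenan-only control group of five rats. % inhibition = (1 − Gt/Gc) × 100. Values are means of three determinations.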

[7] = system: Rattus norvegicus; assay: Antiinflammatory activity against carrageenan-induced paw edema in po dosed Albino rat assessed as oedema inhibition; type: functional
[8] = system: Rattus norvegicus; assay: Toxicity in rat assessed as incidence of hyperaemia at 400 mg/kg, po; type: organism-based; parameters: dose 400 mg/kg, route oral; conditions: in vivo; outline: as §1
[9] = system: Rattus norvegicus; assay: Toxicity in rat assessed as incidence of ulcer at 400 mg/kg, po; type: organism-based; parameters: dose 400 mg/kg, route oral; conditions: in vivo; outline: as §1
[10] = system: Rattus norvegicus; assay: Antiinflammatory activity against carrageenan-induced paw edema in Albino rat assessed as oedema inhibition relative to control at 80 mg/kg, po; type: functional; outline: as §2
[11] = system: Rattus norvegicus; assay: Antiinflammatory activity against carrageenan-induced paw edema in Albino rat assessed as oedema inhibition relative to control at 40 mg/kg, po; type: functional; outline: as §2
[12] = species on record: Oryctolagus cuniculus; assay: Inhibition of rabbit microsomal COX at 10 uM
Outline: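 COX source: microsomal pellet from minced, homogenized rabbit distal colon mucosa in 0.1 M Tris, pH 8.0, used immediately. Microsomes preincubated with test agent 10 min at 37 °C in Tris-HCl pH 8.0 with 2 mM glutathione, 5 mM L-tryptophan and 1 µM haematin. Then 20 µM arachidonic acid plus [1-14C] tracer added for 5 min at 37 °C. PGE2 separated by isocratic HPLC; co-eluting radioactivity counted by scintillation. % inhibition calculated versus paired controls.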

Row | Compound | LD50 [1] | Activity [2] | Activity [3] | Activity [4] | Activity [5] | inhibition in vivo at 20 mg/kg [6] | ED50 [7] | Activity [8] | Activity [9] | inhibition in vivo at 80 mg/kg [10] | inhibition in vivo at 40 mg/kg [11] | inhibition [12] | Activity [12]
1 | O=C(Oc1ccc(Cl)cc1C(=O)c1ccc(Cl)cc1)c1ccc(Cl)cc1 | > 1000 mg/kg | 60% | 5% | 80% | 10% | 35.5% | 65.5 mg/kg | 100% | 15% | 60.1% | 48.5% | 60% | –
2 | O=C(Oc1ccc(Cl)cc1C(=O)c1cccc(Cl)c1Cl)c1ccccc1 | > 1000 mg/kg | 70% | 10% | 90% | 20% | 21.1% | 63.6 mg/kg | 100% | 40% | 63.8% | 29.8% | 40% | –
3 | Cc1ccc(OC(=O)c2ccccc2)c(C(=O)c2ccccc2)c1 | > 1000 mg/kg | 40% | 10% | 60% | 20% | 15.1% | 78.6 mg/kg | 100% | 40% | 56.4% | 29.9% | 20% | –
4 | CC(=O)Oc1ccccc1C(=O)O [ASPIRIN] | – | 25% | 75% | 55% | 90% | 29.5% | 95.5 mg/kg | 85% | 85% | 55.1% | 30.5% | 95% | –
5 | Cc1ccc(C(=O)c2cc(C)ccc2OC(=O)c2ccc(Cl)cc2)cc1 | > 1000 mg/kg | 25% | 15% | 50% | 25% | 31.4% | 57.3 mg/kg | 75% | 18% | 85.5% | 46.5% | – | inactive
6 | Cc1ccc(OC(=O)c2ccccc2)c(C(=O)c2ccc(Cl)cc2)c1 | > 1000 mg/kg | 20% | 40% | 40% | 50% | 14.7% | 77.9 mg/kg | 60% | 80% | 47.5% | 24.2% | – | inactive
7 | CCCCC1C(=O)N(c2ccccc2)N(c2ccccc2)C1=O [PHENYLBUTAZONE] | – | 25% | 35% | 50% | 65% | 30.1% | – | 80% | 90% | 55.1% | 33% | 85% | –
8 | Cc1ccc(OC(=O)c2cccc(Cl)c2)c(C(=O)c2cccc(Cl)c2)c1 | > 1000 mg/kg | 25% | 50% | 40% | 65% | 15.1% | 55.7 mg/kg | 50% | 75% | 56.4% | 29.9% | – | inactive
9 | Cc1ccc(C(=O)Oc2ccc(Cl)cc2C(=O)c2ccc(Cl)cc2)cc1 | > 1000 mg/kg | 50% | 10% | 70% | 15% | 29.2% | 60.5 mg/kg | 100% | 20% | 77.1% | 30.4% | 85% | –
10 | Cc1ccc(C(=O)c2cc(F)ccc2OC(=O)c2ccc(Cl)cc2)cc1 | > 1000 mg/kg | 50% | 15% | 70% | 20% | 16.6% | 76.2 mg/kg | 90% | 25% | 64.1% | 44.6% | 70% | –
11 | Cc1ccc(OC(=O)c2ccccc2C)c(C(=O)c2ccccc2C)c1 | > 1000 mg/kg | 50% | 20% | 70% | 30% | 17.5% | 78.9 mg/kg | 90% | 40% | 64.8% | 33.9% | 70% | –
12 | Cc1ccc(C(=O)Oc2ccc(C)cc2C(=O)c2ccc(C)cc2)cc1 | > 1000 mg/kg | 40% | 10% | 60% | 15% | 20.6% | 76.2 mg/kg | 80% | 20% | 60.1% | 30.5% | 65% | –
13 | Cc1ccc(C(=O)Oc2ccc(C)cc2C(=O)c2ccccc2)cc1 | > 1000 mg/kg | 20% | 45% | 35% | 55% | 15.5% | 75.5 mg/kg | 55% | 80% | 46.5% | 29.4% | – | inactive
14 | Cc1ccc(C(=O)Oc2ccc(F)cc2C(=O)c2ccc(C)cc2)cc1 | > 1000 mg/kg | 30% | 20% | 55% | 25% | 20.5% | 70.1 mg/kg | 90% | 45% | 50.5% | 35.5% | 30% | –
15 | Cc1ccc(OC(=O)c2ccccc2)c(C(=O)c2cccc(F)c2)c1 | > 1000 mg/kg | 25% | 50% | 40% | 65% | 18.5% | 75.5 mg/kg | 50% | 75% | 40.5% | 30.2% | – | inactive
16 | O=C(Oc1ccc(Br)cc1C(=O)c1ccc(Cl)cc1)c1ccc(Cl)cc1 | > 1000 mg/kg | 50% | 5% | 70% | 10% | 23.4% | 61.5 mg/kg | 100% | 25% | 77.1% | 46.5% | 87% | –
